In ChEMBL document CHEMBL1143719, “Design, synthesis, and anticonvulsant activity of some sulfamides” (Bioorg Med Chem, 2007):
Calls of active or inactive are those of the source. The rule behind the calls is not given here.

What was measured:
Mus musculus [1] = assay: Anticonvulsant activity in Albino mouse at 30 mg/kg, ip after 0.5 hrs by PTZ assay; format: functional, organism-based; parameters: dose 30 mg/kg
Summary of the method: (§1)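 Mice given compound ip at 30, 100 and 300 mg/kg in 30% polyethylene glycol 400 and 10% water, 0.01 mL/g body weight. Three animals per dose. Maximal electroshock (MES) or pentylenetetrazol (PTZ) seizure tests were run 0.5 and 4 h after dosing, and animals protected were counted.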

Mus musculus [2] = assay: Neurotoxicity in Albino mouse at 30 mg/kg, ip after 0.5 hrs by RotoRod test; format: toxicity, organism-based; parameters: dose 30 mg/kg, route intraperitoneal; conditions: in vivo
Summary of the method: (§2)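 RotoRod neurotoxicity screen in mice dosed ip at 30, 100 and 300 mg/kg, in vehicle of 30% PEG 400 and 10% water (0.01 mL/g). Three animals per dose, tested 0.5 and 4 h after administration. Affected animals were scored per group.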

Mus musculus [3] = assay: Neurotoxicity in Albino mouse at 100 mg/kg, ip after 4 hrs by RotoRod test; format: toxicity, organism-based; parameters: dose 100 mg/kg, route intraperitoneal; conditions: in vivo; summary of the method: as §2
Mus musculus [4] = assay: Neurotoxicity in intraperitoneally dosed Albino mouse at 481 umol/kg by RotoRod test; format: toxicity, organism-based; conditions: in vivo, ip
Summary of the method: (§3)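 Median neurotoxic dose in albino mice given compound ip in 30% PEG 400 and 10% water, at the time of peak effect. Six animals per dose were tested on RotoRod and the percentage showing minimal neurotoxicity was recorded. Where TD50 could not be completed, the highest dose tested is reported.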

Mus musculus [5] = assay: Anticonvulsant activity in Albino mouse at 100 mg/kg, ip after 0.5 hrs by PTZ assay; format: functional, organism-based; parameters: dose 100 mg/kg; summary of the method: as §1
Mus musculus [6] = assay: Anticonvulsant activity in intraperitoneally dosed Albino mouse at 481 umol/kg by PTZ assay; format: functional, organism-based
Summary of the method: (§4)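 Phase II PTZ test in albino mice dosed ip (30% PEG 400 and 10% water), at the predetermined time of peak effect, in groups of six animals.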

[7] = (§5) Neurotoxicity in intraperitoneally dosed Albino mouse by RotoRod test; format: toxicity, organism-based; conditions: Albino, in vivo, ip; summary of the method: as §3
Mus musculus [8] = assay: as §5; format: toxicity, organism-based; conditions: in vivo, ip; summary of the method: as §3
Mus musculus [9] = assay: Anticonvulsant activity in Albino mouse at 100 mg/kg, ip after 4 hrs by PTZ assay; format: functional, organism-based; parameters: dose 100 mg/kg; summary of the method: as §1
Mus musculus [10] = assay: Neurotoxicity in Albino mouse at 30 mg/kg, ip after 4 hrs by RotoRod test; format: toxicity, organism-based; parameters: dose 30 mg/kg, route intraperitoneal; conditions: in vivo; summary of the method: as §2
Mus musculus [11] = assay: Anticonvulsant activity assessed as time of peak effect in intraperitoneally dosed Albino mouse by MES assay; format: functional
Summary of the method: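 Phase II quantification in albino mice (ip; 30% PEG 400 and 10% water vehicle). Time of peak effect was determined first. Groups of six mice then received different doses at that time. MES ED50 is the dose protecting 50% of animals, in µmol/kg.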

Mus musculus [12] = assay: Anticonvulsant activity in Albino mouse at 100 mg/kg, ip after 4 hrs by MES assay; format: functional, organism-based; parameters: dose 100 mg/kg; summary of the method: as §1
Mus musculus [13] = assay: Anticonvulsant activity in Albino mouse at 30 mg/kg, ip after 4 hrs by PTZ assay; format: functional, organism-based; parameters: dose 30 mg/kg; summary of the method: as §1
Mus musculus [14] = organism: Mus musculus; assay: Protective index, ratio of TD50 against Albino mouse to ED50 for Albino mouse; format: functional
Mus musculus [15] = assay: Anticonvulsant activity in Albino mouse at 30 mg/kg, ip after 4 hrs by MES assay; format: functional, organism-based; parameters: dose 30 mg/kg; summary of the method: as §1
Mus musculus [16] = assay: Neurotoxicity in Albino mouse at 100 mg/kg, ip after 0.5 hrs by RotoRod test; format: toxicity, organism-based; parameters: dose 100 mg/kg, route intraperitoneal; conditions: in vivo; summary of the method: as §2
Mus musculus [17] = assay: Neurotoxicity in Albino mouse at 300 mg/kg, ip after 0.5 hrs by RotoRod test; format: toxicity, organism-based; parameters: dose 300 mg/kg, route intraperitoneal; conditions: in vivo; summary of the method: as §2
Mus musculus [18] = assay: Neurotoxicity in Albino mouse at 300 mg/kg, ip after 4 hrs by RotoRod test; format: toxicity, organism-based; parameters: dose 300 mg/kg, route intraperitoneal; conditions: in vivo; summary of the method: as §2
Mus musculus [19] = assay: Anticonvulsant activity in Albino mouse at 30 mg/kg, ip after 0.5 hrs by MES assay; format: functional, organism-based; parameters: dose 30 mg/kg; summary of the method: as §1
Mus musculus [20] = assay: Anticonvulsant activity in Albino mouse at 300 mg/kg, ip after 0.5 hrs by PTZ assay; format: functional, organism-based; parameters: dose 300 mg/kg; summary of the method: as §1
Mus musculus [21] = assay: Anticonvulsant activity in Albino mouse at 300 mg/kg, ip after 4 hrs by MES assay; format: functional, organism-based; parameters: dose 300 mg/kg; summary of the method: as §1
Mus musculus [22] = assay: Anticonvulsant activity in Albino mouse at 300 mg/kg, ip after 0.5 hrs by MES assay; format: functional, organism-based; parameters: dose 300 mg/kg; summary of the method: as §1
Mus musculus [23] = assay: Anticonvulsant activity in Albino mouse at 300 mg/kg, ip after 4 hrs by PTZ assay; format: functional, organism-based; parameters: dose 300 mg/kg; summary of the method: as §1
Mus musculus [24] = assay: Anticonvulsant activity in Albino mouse at 100 mg/kg, ip after 0.5 hrs by MES assay; format: functional, organism-based; parameters: dose 100 mg/kg; summary of the method: as §1
Mus musculus [25] = assay: Neurotoxic time of peak effect in intraperitoneally dosed Albino mouse by RotoRod test; format: ADME, organism-based; conditions: in vivo, ip; summary of the method: as §3
Mus musculus [26] = assay: Anticonvulsant activity in intraperitoneally dosed Albino mouse by MES assay; format: functional; conditions: ip
Mus musculus [27] = assay: Anticonvulsant activity in intraperitoneally dosed Albino mouse at 1613 umol/kg by PTZ assay; format: functional, organism-based; summary of the method: as §4

Row | SMILES | Activity (Mus musculus [1]) | Activity (Mus musculus [2]) | Activity (Mus musculus [3]) | Activity (Mus musculus [5]) | Activity (Mus musculus [9]) | Activity (Mus musculus [10]) | Activity (Mus musculus [12]) | Activity (Mus musculus [13]) | Activity (Mus musculus [15]) | Activity (Mus musculus [16]) | Activity (Mus musculus [17]) | Activity (Mus musculus [18]) | Activity (Mus musculus [19]) | Activity (Mus musculus [20]) | Activity (Mus musculus [21]) | Activity (Mus musculus [22]) | Activity (Mus musculus [23]) | Activity (Mus musculus [24]) | further results
1 | CCCCNS(=O)(=O)NCCCC [BUTYL(BUTYLSULFAMOYL)AMINE] | inactive | Non-toxic | Non-toxic | inactive | inactive | Non-toxic | inactive | inactive | inactive | Non-toxic |  |  |  |  |  |  |  |  | Activity (Mus musculus [4]): 0%; Activity (Mus musculus [6]): inactive; TD50 [7]: > 481 µmol/kg; Activity (Mus musculus [8]): 0%; Activity (Mus musculus [11]): 2 h; PI (Mus musculus [14]): >1.6
2 | CCCCN(CCCC)S(N)(=O)=O | inactive | Non-toxic | Non-toxic |  | inactive | Non-toxic | inactive | inactive | inactive | Non-toxic | Toxic | Toxic | inactive |  |  |  |  |  | 
3 | CCCN(CCC)S(N)(=O)=O | inactive | Toxic | Toxic |  |  | Toxic |  | inactive | inactive | Toxic |  |  | inactive |  |  |  |  |  | 
4 | O=S(=O)(NC1CC1)NC1CC1 | inactive | Non-toxic | Non-toxic | inactive | inactive | Non-toxic | inactive | inactive | inactive | Non-toxic | Non-toxic | Non-toxic | inactive | inactive | inactive | inactive | inactive | inactive | 
5 | O=S(=O)(N1CCOCC1)N1CCOCC1 | inactive | Non-toxic | Non-toxic | inactive | inactive | Non-toxic | inactive | inactive | inactive | Non-toxic |  |  | inactive |  |  |  |  | inactive | 
6 | CCCCN(CCCC)S(=O)(=O)N(CCCC)CCCC | inactive | Non-toxic | Non-toxic | inactive | inactive | Non-toxic | inactive |  | inactive | Non-toxic | Non-toxic | Non-toxic | inactive | inactive | inactive | inactive | inactive | inactive | 
7 | NS(=O)(=O)NCc1ccccc1 | inactive | Non-toxic | Non-toxic | inactive | inactive | Non-toxic |  | inactive |  | Non-toxic | Non-toxic | Non-toxic |  | inactive | Active | Active | inactive | Active | Activity (Mus musculus [25]): 0.5 h; TD50 [7]: 1420 µmol/kg; Activity (Mus musculus [11]): 0.5 h; ED50 (Mus musculus [26]): 239 µmol/kg; PI (Mus musculus [14]): 5.9; Activity (Mus musculus [27]): inactive
8 | CCCN(CCC)S(=O)(=O)NC(=O)OC(C)(C)C | inactive | Non-toxic | Non-toxic | inactive | inactive | Non-toxic | inactive | inactive | inactive | Non-toxic | Non-toxic | Non-toxic | inactive | inactive | inactive |  | inactive | inactive | 
9 | CCCCNS(=O)(=O)NC(=O)OC(C)(C)C | inactive | Non-toxic | Non-toxic | inactive | inactive | Non-toxic |  | inactive | inactive | Non-toxic | Non-toxic | Non-toxic |  | inactive |  | Active | inactive | Active | 
10 | CCCCN(CCCC)S(=O)(=O)NC(=O)OC(C)(C)C | inactive | Non-toxic | Non-toxic | inactive | inactive | Non-toxic | inactive | inactive |  | Non-toxic | Non-toxic | Non-toxic | inactive | inactive |  |  | inactive |  | 
11 | CCCN(CCC)S(=O)(=O)N(CCC)CCC | inactive | Non-toxic | Non-toxic | inactive | inactive | Non-toxic | inactive | inactive | inactive | Non-toxic | Non-toxic | Non-toxic | inactive | inactive | inactive | inactive | inactive | inactive | 
12 | CCCNS(=O)(=O)NCCC | inactive | Non-toxic | Non-toxic |  | inactive | Non-toxic | inactive |  | inactive | Non-toxic |  | Non-toxic | inactive | Active | inactive | Active | inactive | inactive | 
13 | CC(C)(C)OC(=O)NS(=O)(=O)NCc1ccccc1 | inactive | Non-toxic | Non-toxic | inactive | inactive | Non-toxic | inactive | inactive | inactive | Non-toxic | Non-toxic | Non-toxic | inactive | inactive | inactive | inactive | inactive | inactive | 
14 | CCCCNS(N)(=O)=O | inactive | Non-toxic | Non-toxic | inactive | inactive | Non-toxic |  | inactive |  |  | Toxic |  | inactive |  |  |  |  | inactive | 
